High-throughput results: PubChem, Sanford-Burnham Center for Chemical Genomics
Shown are actives, neighbours in structure and some others; about 0.77% of the full set was active somewhere.
bIAP act: increases bovine intestinal alkaline phosphatase activity | purified bovine IAP, CDP-star luminescence, 30 min; hits give high values; fold of DMSO-control signal, blank-subtracted | activation factor at 20 µM | 0.17% of 200,000 active | AID 1016;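 active means activation factor of 2 or more at 20 µM, a signal rise over negative controls twice the positive control's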
mIAP activ: mouse IAP activation; muIAP, CDP-Star luminescence, 30 min; hits give high values; 1 = vehicle-only enzyme signal, 0 = enzyme-free wells; activation factor at 10 µM; 0.24% of 330,000 active; AID 2805;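 active means activation factor of at least 2 at 20 µM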
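System: Mouse IAP enzyme | Also added: CDP-Star substrate | Dosing: Compounds dispensed in DMSO | Schedule: 30 min enzyme-substrate-compound incubation at room temperature | Technique: Chemiluminescence readout | Control set: DMSO-only wells and no-enzyme negative control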
bIAP inhibitor: intestinal alkaline phosphatase (bovine) inhibition; inhibition, % at 20 µM; AID 1019; purified bovine IAP, CDP-star luminescence, 30 min; 190,000 tested, under 10 active;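 active means over 50% inhibition of intestinal alkaline phosphatase at 20 µM in the single-dose screen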
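System: Purified bovine intestinal alkaline phosphatase (IAP) enzyme | Input: IAP diluted 1/65,000,000 in the well | Also added: CDP-star chemiluminescent phosphatase substrate, 30 µM final | Dosing: 20 µM single dose | Times: Enzyme reaction for 30 min at room temperature | Detection: Luminescence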
mIAP inh: mouse IAP inhibition. 0.2% of 330,000 active. inhibition, % at 10 µM. purified mouse IAP, CDP-Star luminescence, 30 min. AID 2806;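 active means inhibition of at least 40% at 10 µM in the primary screen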;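 further: plate controls were DMSO with enzyme for no effect and no enzyme wells for full effect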
hIAP block: blocks human intestinal alkaline phosphatase | P09923 | purified IAP, CDP-Star luminescence, 30 min | inhibition, % at 10 µM | 0.12% of 330,000 active | AID 2544;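 active means inhibition reaching a set limit with compound at 10 µM in the primary screen, cut at about 35% in these data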;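 further: plate controls were DMSO wells with enzyme for no effect and no-enzyme buffer wells for full effect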
Target sequence (P09923 whole entry, looked up): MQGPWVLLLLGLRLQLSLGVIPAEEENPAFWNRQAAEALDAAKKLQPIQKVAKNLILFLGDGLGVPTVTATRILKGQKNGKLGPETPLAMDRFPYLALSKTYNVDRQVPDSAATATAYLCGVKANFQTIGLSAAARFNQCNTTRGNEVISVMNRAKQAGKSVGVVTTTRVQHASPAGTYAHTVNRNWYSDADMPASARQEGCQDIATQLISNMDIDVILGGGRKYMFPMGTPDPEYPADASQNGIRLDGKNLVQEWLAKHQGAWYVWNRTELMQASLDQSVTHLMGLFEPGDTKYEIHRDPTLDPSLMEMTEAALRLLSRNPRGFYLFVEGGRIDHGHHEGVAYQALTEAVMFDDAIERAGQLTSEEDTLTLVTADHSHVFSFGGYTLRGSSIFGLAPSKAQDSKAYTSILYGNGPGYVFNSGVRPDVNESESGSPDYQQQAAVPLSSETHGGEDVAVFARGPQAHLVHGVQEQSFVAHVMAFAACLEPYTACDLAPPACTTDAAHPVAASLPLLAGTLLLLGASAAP
hIAP act: human IAP activation. activation factor at 10 µM. 0.16% of 330,000 active. purified human IAP, CDP-Star luminescence, 30 min; hits give high values; 1 = vehicle-only enzyme, 0 = enzyme-free background. P09923;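 active means activation factor of the enzyme at least 2-fold when tested at 20 µM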
mIAP inh confirm: mouse IAP inhibition confirmation. inhibition, % at 10 µM. shares compounds with mIAP inh. AID 434971. 4.7% of 11,000 active. purified mouse IAP, CDP-Star luminescence, 30 min;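 active means inhibition of at least 40% at 10 µM in either of the two replicates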;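 further: plate controls were DMSO wells with enzyme for no effect and buffer wells lacking enzyme for full effect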
* marks the source's active call; other numbers are inactive results; i = inactive; nt = no result given; ! = a repeat was not active.

SMILES	bIAP act	mIAP activ	bIAP inhibitor	mIAP inh	hIAP block	hIAP act	mIAP inh confirm
CC(C)c1ccc(NC(=O)NC2CC3CCC(C2)N3Cc2cccs2)cc1 (stereo not given)	0.8	1.2	20	-20	-13	1.1	nt
CC(NC(=S)Nc1ccc(S(=O)(=O)N2CCOCC2)cc1)C1CC2CCC1C2 (stereo not given)	1.1	4*	-10	-302	-45	1.5	-145
S=C(NCC1CCCO1)Nc1ccc(Cl)c(Cl)c1 (stereo not given)	0.9	1.2	10	-18	2	0.98	nt
N=C1S/C(=C\c2ccco2)C(=O)N1c1ccc2c(c1)OCO2	1.1	0.48	-6	52*	5	0.95	78*
COc1ccc(C2CC(c3ccccc3F)=NN2c2ccc(S(N)(=O)=O)cc2)cc1 (stereo not given)	nt	2.1*	nt	-114	nt	nt	-113
Cc1ccc(S(=O)(=O)N(C)C[C@H]2Oc3c(NC(=O)Nc4cccc5ccccc45)cccc3C(=O)N([C@@H](C)CO)C[C@@H]2C)cc1	nt	4.4*	nt	-339	-18	1.2	-214
NS(=O)(=O)c1ccc(-c2ccc(/C=N/NC(=O)c3ccc([N+](=O)[O-])cc3)o2)cc1	nt	0.58	nt	42*	-38	1.4	45*
S=C(NCCC(c1ccccc1)c1ccccc1)Nc1cccc(Cl)c1	1.7	4.1*	-70	-305	-70	1.7	-274
O=C(NCCCN1CCCC1=O)c1cccc(S(=O)(=O)Nc2ccc(F)cc2)c1	nt	1	nt	0	-6	1.1	nt
O=C(N/N=C/c1cn(Cc2cccc(F)c2)c2ccccc12)c1cc(O)cc(O)c1	nt	0.32	nt	68*	-16	1.2	67*
C[C@H]1CN([C@@H](C)CO)C(=O)c2cc(NC(=O)Nc3cccc4ccccc34)ccc2O[C@@H]1CN(C)Cc1ccc(-c2ccccc2)cc1	nt	3.9*	nt	-288	-4	1	-114
CCN1/C(=C/C=C/c2oc3ccc(-c4ccccc4)cc3[n+]2CC)Oc2ccc(-c3ccccc3)cc21	1.6	0.35	-56	65*	-36	1.4	50*
CCOc1ccc(S(=O)(=O)NCC(=O)NC2CCCCC2)cc1	nt	1.1	nt	-12	-23	1.2	nt
Cc1cc(C)n(CCCN2CCC(C(=O)Nc3cccc(-c4cccc(F)c4)c3)CC2)n1	nt	3.5*	nt	-250	0	1	-202
CCOC(=O)c1cccc(NC(=S)NC(=O)c2cccnc2)c1	nt	0.91	nt	9	-1	1	nt
Cc1cccc(NC(=S)NC2CCSc3ccccc32)c1 (stereo not given)	nt	4.3*	nt	-329	-1	1	-242
Cc1ccc(-c2csc(N)n2)s1	1	0.32	3	68*	23	0.77	78*
Cc1cc(O)c2c(c1)C(=O)c1cc(O)cc(O)c1C2=O	nt	0.82	nt	18	0	1	nt
CC(=O)c1cccc(NC(=O)NC2CCCCCCC2)c1	nt	1.2	nt	-18	-23	1.2	nt
C=CCn1c(SCC(=O)c2ccc(O)c(O)c2)nnc1-c1cccc(OC)c1	nt	0.59	nt	41*	9	0.91	46*
O=C(/C=C/c1ccco1)NCc1ccc(F)cc1	1	1	-5	0	4	0.96	nt
COc1cccc(-c2nnc(SCC(=O)NCc3ccc4c(c3)OCO4)n2Cc2ccco2)c1	0.9	0.94	9	6	-10	1.1	nt
Cc1sc(-n2c(C)cc(/C=C3\SC(=S)NC3=O)c2C)c(C#N)c1C	0.8	0.5	20	50*	5	0.95	64*
O=C1c2ccccc2C(=O)C1c1ccc(O)cc1	0.9	0.92	9	8	-30	1.3	nt
Cc1ccc(NS(=O)(=O)c2ccc3c(c2)NC(=O)CO3)cc1Cl	nt	0.96	nt	4	8	0.92	nt
SMILES	bIAP act	mIAP activ	bIAP inhibitor	mIAP inh	hIAP block	hIAP act	mIAP inh confirm
C=CCSC1=N/C(=C\C=C\c2ccco2)C(=O)S1	1	0.47	4	53*	-2	1	65*
C=Cc1c(C)c2cc3[nH]c(cc4nc(cc5nc(cc1[nH]2)C(C)=C5CCC(=O)O)C(CCC(=O)O)=C4C)c(C)c3C=C	nt	0.58	nt	42*!	14	0.86	42*
CCCCCC(=O)N/N=C/c1ccc([N+](=O)[O-])o1	0.9	0.77	8	23	-20	1.2	nt
C=CCn1c(=O)/c(=C\c2ccccn2)s/c1=C(/C#N)C(=O)NCC1CCCO1 (stereo not given)	1.1	0.93	-6	7	8	0.92	nt
CC1CN(S(=O)(=O)c2ccc(NC(=O)CCCN3C(=O)c4ccccc4C3=O)cc2)CC(C)O1 (stereo not given)	1	0.92	1	8	12	0.89	nt
O=C(O)/C(=C\c1cccc([N+](=O)[O-])c1)c1ccc(S(=O)(=O)N2CCCCC2)s1	nt	0.91	nt	9	-5	1.1	nt
Cc1ccc2[nH]c(=O)c(C(c3nnnn3Cc3ccccc3)N3CCc4ccccc43)cc2c1 (stereo not given)	0.9	0.45	6	55*	-4	1	64*
CCc1cc(Cn2nc(-c3ccccc3)cc2C(=O)NCc2cccc(C(F)(F)F)c2)on1	nt	3.4*	nt	-244	5	0.95	-152
COc1cc(/C=C2\CCC/C(=C\c3ccc(O)c(OC)c3)C2=O)ccc1O	nt	0.69	nt	30	34	0.66	nt
COc1ccc(N=c2scc(-c3ccc(S(=O)(=O)N4CCOCC4)cc3)n2CCCO)cc1	0.9	nt	7	nt	nt	nt	nt
O=C(NNc1c2ccccc2nc2ccccc12)c1ccccc1O	1	0.83	-2	17	12	0.88	nt
FC(F)Oc1ccc(NC(=S)NC2CCSc3ccccc32)cc1 (stereo not given)	nt	5.1*	nt	-406	-46	1.5	-175
O=c1nc2s/c(=C\c3ccco3)c(=O)n2nc1Cc1ccc(F)cc1	0.9	0.54	12	46*	13	0.87	58*
C[C@@H]1CN([C@@H](C)CO)C(=O)Cc2cc(NS(=O)(=O)c3ccccc3)ccc2O[C@H]1CN(C)S(C)(=O)=O	nt	1	nt	-2	-10	1.1	nt
CCc1cc(Cn2nc(-c3ccccc3)cc2C(=O)NCc2ccccc2OC)on1	nt	2.6*	nt	-159	2	0.97	-99
CCOC(=O)CSc1c(-c2ccc(Cl)cc2)[nH]c2ccccc12	0.9	0.97	8	3	-4	1	nt
O=C(Cn1c(-c2ccccc2Cl)nc2ccccc21)Nc1cccc(Cl)c1	1.1	2.8*	-12	-183	5	0.95	-151
COCc1ccc(CN2CCC(C(=O)Nc3cccc(-c4cccc(Cl)c4)c3)CC2)o1	nt	2.7*	nt	-174	0	1	-336
CN1CCS/C1=C\C=C1/SC(=S)N(CC(=O)O)C1=O	0.4	nt	nt	nt	nt	nt	nt
O=C(CN1C(=O)/C(=C/c2ccco2)SC1=S)NC1CCS(=O)(=O)C1 (stereo not given)	nt	0.42	nt	58*	-16	1.2	79*
CCNC(=O)COC(=O)c1ccc(-c2nc3ccccc3s2)s1	1.1	1.1	-10	-8	-5	1.1	nt
CCCCN(C(=O)CSc1cc(C)c2ccc(OC)cc2n1)c1c(N)n(Cc2ccccc2)c(=O)[nH]c1=O	0.9	0.99	12	0	-6	1.1	nt
Cc1ccc2[nH]c(=O)c(C(c3nnnn3C3CCCC3)N3CCCc4ccccc43)cc2c1 (stereo not given)	1	0.43	4	57*	12	0.88	60*
